Activity calls are given as the source filed them. The calls are words filed in the database; no cut-off is given here.

What is called IC50 is the concentration at which inhibition is half-maximal.

Assay [1] can be described thus: Cytotoxicity against HLF assessed as growth inhibition after 72 hrs by MTT assay. It is filed as functional. Conditions: Homo sapiens.
A further assay concerns MDA-MB-231. The assay is described as follows: Cytotoxicity against human MDA-MB-231 cells assessed as growth inhibition after 72 hrs by MTT assay. It is filed as functional, cell-based. The conditions noted are these: MDA-MB-231, 72 h.
Assay [2] deals with HCT-116. The assay is described as follows: Cytotoxicity against human HCT116 cells assessed as growth inhibition after 72 hrs by MTT assay. It is filed as functional, cell-based. The conditions noted are these: HCT-116, 72 h. For orientation: Tetrazolium dyes change colour on reduction, which living cells bring about.
Assay [3] concerns the target DNA topoisomerase 2-alpha (Homo sapiens) (UniProt P11388). Put plainly: Inhibition of topoisomerase-2alpha (unknown origin)-mediated pBR322 DNA relaxation at 50 uM after 30 mins by agarose gel electrophoresis. An outline of the steps: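 Purified Top2α relaxation of supercoiled pBR322 plasmid with compound at 50 μM; etoposide 50 μM as reference; DNA-only and DNA + enzyme lanes as controls; gel read-out; repeated 3 times.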

A further assay has as its target Histone deacetylase 1 (Homo sapiens, UniProt Q13547). The assay is described as follows: Inhibition of recombinant full length human HDAC1 (1 to 482) expressed in baculovirus infected insect Sf9 cells using fluorogenic HDAC substrate 3 after 30 mins by fluorescence assay.
Assay [4] concerns the target T1, DNA topoisomerase 1 (Homo sapiens) (UniProt P11387).
T1 sequence (whole entry): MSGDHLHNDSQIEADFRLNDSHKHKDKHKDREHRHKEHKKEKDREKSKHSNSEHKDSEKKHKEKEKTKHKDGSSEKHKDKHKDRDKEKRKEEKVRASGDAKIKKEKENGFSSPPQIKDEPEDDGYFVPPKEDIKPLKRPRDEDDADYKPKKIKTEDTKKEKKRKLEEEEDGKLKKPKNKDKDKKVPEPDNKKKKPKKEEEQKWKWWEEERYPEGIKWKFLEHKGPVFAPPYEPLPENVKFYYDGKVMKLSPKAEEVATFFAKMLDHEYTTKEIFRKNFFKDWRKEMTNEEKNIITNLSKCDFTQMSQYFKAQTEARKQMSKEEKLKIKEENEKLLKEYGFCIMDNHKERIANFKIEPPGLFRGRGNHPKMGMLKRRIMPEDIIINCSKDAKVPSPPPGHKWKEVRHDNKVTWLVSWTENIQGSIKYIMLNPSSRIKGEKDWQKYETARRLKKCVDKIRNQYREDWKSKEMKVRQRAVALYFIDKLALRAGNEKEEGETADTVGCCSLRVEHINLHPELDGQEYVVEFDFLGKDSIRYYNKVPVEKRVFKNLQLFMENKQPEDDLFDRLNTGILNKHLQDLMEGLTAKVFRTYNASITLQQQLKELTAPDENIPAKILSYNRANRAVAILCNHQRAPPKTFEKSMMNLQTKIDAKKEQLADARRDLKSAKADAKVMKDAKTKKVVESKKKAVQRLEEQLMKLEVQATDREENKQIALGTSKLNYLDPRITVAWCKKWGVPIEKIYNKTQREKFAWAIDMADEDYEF
The assay is described as follows: Inhibition of topoisomerase1 (unknown origin)-mediated pBR322 DNA relaxation at 50 uM after 15 mins by agarose gel electrophoresis. An outline of the steps: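 Relaxation of supercoiled pBR322 plasmid by purified Top1 with compound at 50 μM; camptothecin 50 μM as reference; DNA-only and DNA + enzyme lanes as controls; gel read-out; repeated 3 times.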

Assay [5] has as its system HCT-116. The assay is described as follows: Induction of apoptosis in human HCT116 cells at 5 uM after 24 hrs by annexin V-FITC/propidium iodide staining-based flow cytometric analysis relative to control. It is filed as functional.
In assay [6] the test system is HCT-116. Put plainly: Induction of apoptosis in human HCT116 cells at 5 uM after 48 hrs by annexin V-FITC/propidium iodide staining-based flow cytometric analysis relative to control. The class given is functional.
Assay [7] relates to HCT-116. The assay is described as follows: Induction of apoptosis in human HCT116 cells assessed as early apoptotic cells at 5 uM after 48 hrs by annexin V-FITC/propidium iodide staining-based flow cytometric analysis (reference value: 2.76%). It is filed as functional. A general note: Flow cytometry measures light scatter and fluorescence of single cells or particles in a stream.

Assay [8] relates to HCT-116. The assay is described as follows: Induction of apoptosis in human HCT116 cells assessed as early apoptotic cells at 5 uM after 24 hrs by annexin V-FITC/propidium iodide staining-based flow cytometric analysis (reference value: 2.27%). The class given is functional.
In assay [9] the test system is HCT-116. The assay is described as follows: Induction of apoptosis in human HCT116 cells assessed as late apoptotic cells at 5 uM after 24 hrs by annexin V-FITC/propidium iodide staining-based flow cytometric analysis (reference value: 1.05%). It is filed as functional.
For assay [10], the system named is HCT-116. The assay is described as follows: Induction of apoptosis in human HCT116 cells assessed as late apoptotic cells at 5 uM after 48 hrs by annexin V-FITC/propidium iodide staining-based flow cytometric analysis (reference value: 3.03%). It is filed as functional.
The test system of assay [11] is HCT-116. Put plainly: Induction of apoptosis in human HCT116 cells assessed as necrotic cells at 5 uM after 24 hrs by annexin V-FITC/propidium iodide staining-based flow cytometric analysis (reference value: 8%). It is filed as functional.
For assay [12], the system named is HCT-116. The assay is described as follows: Induction of apoptosis in human HCT116 cells assessed as necrotic cells at 5 uM after 48 hrs by annexin V-FITC/propidium iodide staining-based flow cytometric analysis (reference value: 5.25%). It is filed as functional.

Histone deacetylase 1, sequence (Q13547 whole entry): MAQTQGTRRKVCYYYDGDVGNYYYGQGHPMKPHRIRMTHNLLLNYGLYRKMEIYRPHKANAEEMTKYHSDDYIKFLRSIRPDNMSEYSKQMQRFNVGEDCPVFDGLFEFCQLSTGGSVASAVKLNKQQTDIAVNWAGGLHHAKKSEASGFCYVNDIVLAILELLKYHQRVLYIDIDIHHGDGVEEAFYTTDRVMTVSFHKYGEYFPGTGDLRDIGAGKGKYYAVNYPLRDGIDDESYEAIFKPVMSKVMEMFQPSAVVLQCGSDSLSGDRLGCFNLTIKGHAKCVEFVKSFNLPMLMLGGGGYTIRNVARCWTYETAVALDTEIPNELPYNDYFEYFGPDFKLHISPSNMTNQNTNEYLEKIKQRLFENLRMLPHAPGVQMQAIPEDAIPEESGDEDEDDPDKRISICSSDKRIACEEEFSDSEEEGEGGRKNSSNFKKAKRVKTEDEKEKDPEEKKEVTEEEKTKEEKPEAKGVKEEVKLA
DNA topoisomerase 2-alpha (Homo sapiens), sequence (P11388 whole entry): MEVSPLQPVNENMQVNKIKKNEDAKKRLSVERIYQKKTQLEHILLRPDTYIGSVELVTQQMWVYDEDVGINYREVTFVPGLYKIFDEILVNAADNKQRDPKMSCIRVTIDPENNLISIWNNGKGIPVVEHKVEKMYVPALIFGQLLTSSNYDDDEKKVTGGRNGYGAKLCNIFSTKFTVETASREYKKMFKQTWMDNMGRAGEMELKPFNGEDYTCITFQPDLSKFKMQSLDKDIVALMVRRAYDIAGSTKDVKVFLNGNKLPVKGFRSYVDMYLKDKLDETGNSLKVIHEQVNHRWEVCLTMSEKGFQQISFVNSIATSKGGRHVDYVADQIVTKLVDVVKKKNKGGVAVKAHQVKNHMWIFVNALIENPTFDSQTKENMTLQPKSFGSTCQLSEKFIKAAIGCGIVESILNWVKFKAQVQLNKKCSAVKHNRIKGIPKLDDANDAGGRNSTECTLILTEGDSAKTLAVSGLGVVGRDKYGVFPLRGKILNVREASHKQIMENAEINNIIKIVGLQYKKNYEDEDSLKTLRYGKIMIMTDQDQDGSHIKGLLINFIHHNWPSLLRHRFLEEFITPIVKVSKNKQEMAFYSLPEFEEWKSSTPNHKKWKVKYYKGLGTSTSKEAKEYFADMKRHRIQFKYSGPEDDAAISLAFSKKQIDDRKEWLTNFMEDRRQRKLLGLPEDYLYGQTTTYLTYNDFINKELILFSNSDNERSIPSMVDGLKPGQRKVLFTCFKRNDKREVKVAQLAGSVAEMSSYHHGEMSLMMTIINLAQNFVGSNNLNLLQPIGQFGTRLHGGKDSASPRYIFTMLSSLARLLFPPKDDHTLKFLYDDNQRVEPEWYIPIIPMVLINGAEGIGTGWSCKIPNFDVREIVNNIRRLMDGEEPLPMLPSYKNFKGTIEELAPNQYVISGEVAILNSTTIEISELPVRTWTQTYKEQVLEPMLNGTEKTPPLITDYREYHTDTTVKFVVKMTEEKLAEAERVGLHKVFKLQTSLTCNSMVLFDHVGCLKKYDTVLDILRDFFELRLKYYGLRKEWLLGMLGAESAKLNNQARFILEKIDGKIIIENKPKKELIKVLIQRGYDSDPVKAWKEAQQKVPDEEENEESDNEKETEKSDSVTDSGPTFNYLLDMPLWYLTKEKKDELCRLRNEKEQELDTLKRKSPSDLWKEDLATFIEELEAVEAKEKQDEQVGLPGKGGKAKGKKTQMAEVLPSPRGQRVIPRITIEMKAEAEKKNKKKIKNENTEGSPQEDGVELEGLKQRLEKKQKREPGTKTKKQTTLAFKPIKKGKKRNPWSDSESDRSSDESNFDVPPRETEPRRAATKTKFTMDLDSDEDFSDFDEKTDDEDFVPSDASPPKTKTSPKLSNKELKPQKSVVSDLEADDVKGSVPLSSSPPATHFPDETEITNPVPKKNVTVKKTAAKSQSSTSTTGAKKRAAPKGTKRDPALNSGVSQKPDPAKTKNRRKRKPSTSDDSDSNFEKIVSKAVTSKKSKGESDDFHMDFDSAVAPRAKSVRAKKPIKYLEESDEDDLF

On to `CN1c2ccc(NCc3ccc(-c4noc(CCCCC(=O)NO)n4)cc3)cc2C(=O)N2CCc3c([nH]c4ccc(O)cc34)C21` (configuration not stated), for which the IC50 in assay [1] is 8.2 µM; in the assay on MDA-MB-231 it was 5.9 µM; in the assay on HCT-116 [2], 3.7 µM; at Histone deacetylase 1, 0.19 µM. Moreover, the inhibition result in [3] and in assay [4] was “Active” in each case.
Regarding `COc1ccc2[nH]c3c(c2c1)CCN1C(=O)c2cc(NC(=O)CCCCC(=O)NO)ccc2N(C)C31` (configuration not stated), the half-inhibitory concentration (IC50) is 62 µM in assay [1], 36 µM in the assay with MDA-MB-231, 22 µM in the assay with HCT-116 [2] and 0.275 µM at Histone deacetylase 1. Besides, the inhibition entry in assay [3] was “Active”. Besides, in assay [4], the inhibition result was “inactive”.
On to `CN1c2ccc(NCc3ccc(-c4nnc(CCCC(=O)NO)o4)cc3)cc2C(=O)N2CCc3c([nH]c4ccc(O)cc34)C21` (configuration not stated), for which the 50% inhibitory concentration (IC50) is greater than 168 µM in assay [1], greater than 168 µM in the assay with MDA-MB-231, 11 µM with HCT-116 [2] and greater than 10 µM at Histone deacetylase 1. Besides, the inhibition entry in assay [3] and in assay [4] was “Active” in each case.
Regarding `CN1c2ccc(NCc3ccc(-c4nnc(CCCCCCC(=O)NO)o4)cc3)cc2C(=O)N2CCc3c([nH]c4ccc(O)cc34)C21` (configuration not stated), the half-inhibitory concentration (IC50) in assay [1] amounted to 6.1 µM; in the assay with MDA-MB-231, 5.7 µM; with HCT-116 [2] it was 9.7 µM; on Histone deacetylase 1, 0.089 µM. The inhibition result in [3] and in assay [4] was “Active” throughout.
Turning to `CN1c2ccc(N)cc2C(=O)N2CCc3c([nH]c4ccc(O)cc34)C21` (configuration not stated), the IC50 in [1] was 0.47 µM; with MDA-MB-231, 0.49 µM; with HCT-116 [2], 0.43 µM. Besides, the Activity in the assay on HCT-116 [5] stood at 11.09%; in the assay on HCT-116 [6], 16.39%. The inhibition result in [3] and in assay [4] was “Active” each time.
Regarding `CN1c2ccc(NCc3ccc(-c4noc(CCCC(=O)NO)n4)cc3)cc2C(=O)N2CCc3c([nH]c4ccc(O)cc34)C21` (configuration not stated), the half-maximal inhibitory concentration (IC50) in [1] was 6.7 µM; with MDA-MB-231 it was 16 µM; in the assay with HCT-116 [2] it was 3.5 µM; on Histone deacetylase 1, 0.321 µM. In addition, the inhibition result in [3] and in assay [4] was “Active” each time.
Take `O=C(CCCCCCC(=O)Nc1ccccc1)NO` [VORINOSTAT]: the Activity amounted to 11.37% in the assay with HCT-116 [7]; 19.2% in the assay with HCT-116 [8]; 6.34% in the assay on HCT-116 [9]; 35.44% with HCT-116 [10]; 1.76% in the assay on HCT-116 [11]; 15.64% in the assay on HCT-116 [12].
Take `CN1c2ccc(NCc3ccc(-c4nnc(CCCCC(=O)NO)o4)cc3)cc2C(=O)N2CCc3c([nH]c4ccc(O)cc34)C21` (configuration not stated): the IC50 worked out at 26 µM in assay [1], 30 µM in the assay on MDA-MB-231, 4.9 µM in the assay with HCT-116 [2] and 0.093 µM at Histone deacetylase 1. For the same compound, the inhibition result in assay [3] and in assay [4] was “Active” each time.
Take `COc1ccc2[nH]c3c(c2c1)CCN1C(=O)c2cc(NC(=O)CCCCCC(=O)NO)ccc2N(C)C31` (configuration not stated): the half-maximal inhibitory concentration (IC50) in assay [1] is 68 µM; with MDA-MB-231, 58 µM; in the assay on HCT-116 [2], 35 µM; at Histone deacetylase 1, greater than 10 µM. Also, the inhibition result in assay [3] is “Active”. For the same compound, in assay [4], the inhibition entry is “inactive”.
With `COc1cc([C@@H]2c3cc4c(cc3[C@@H](O[C@@H]3O[C@@H]5CO[C@@H](C)O[C@H]5[C@H](O)[C@H]3O)[C@H]3COC(=O)[C@H]23)OCO4)cc(OC)c1O`, the inhibition entry in [3] was “Active”.
As to `CN1c2ccc(NCc3ccc(NC(=O)CCCCCCC(=O)NO)cc3)cc2C(=O)N2CCc3c([nH]c4ccc(O)cc34)C21` (configuration not stated), the IC50 turned out to be 13 µM in assay [1], 14 µM in the assay with MDA-MB-231, 2.1 µM in the assay with HCT-116 [2] and 0.03 µM on Histone deacetylase 1. The inhibition result in [3] and in assay [4] was “Active” in each case.

These data come from ChEMBL document CHEMBL3576845, “Discovery of Novel Multiacting Topoisomerase I/II and Histone Deacetylase Inhibitors” (ACS Med Chem Lett, 2015).
